Source: ChEMBL document CHEMBL5653608 (Br J Pharmacol, 2011)

Key:
[1] = Induction of relaxation in […] C57BL/6 mouse trachea at 0.1 to 30 uM incubated for 30 mins relative to control (reference value: 21.6 +/- 8.8%); type: functional; parameters: scale not given: the % may be the effect or the level left; settings: dose 0.1-30 µM, 0.5 h
[2] = Inhibition of EFS-induced contraction of Beagle dog bronchiole; type: functional, tissue-based, Canis lupus familiaris
[3] = Induction of relaxation in forskolin-induced carbachol pre-contracted C57BL/6 mouse trachea incubated for 30 mins; type: functional, tissue-based
Summary of the method: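 Male C57BL/6 tracheal rings at 0.35 g tension in Krebs (95% O2/5% CO2, 37°C). Rings were precontracted with 10 µM carbachol before cumulative half-log PGE2 (0.1 nM–30 µM). Curves were repeated in the same ring after 30 min with 3 nM antagonist or DMSO, and 10 µM forskolin set maximal relaxation. pKB = log(CR−1) − log[B].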

[4] = Inhibition of EFS-induced contraction of human myometrium incubated for 60 mins; type: functional, tissue-based
Summary of the method: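 Human myometrial strips (donors aged 24–76) in a 15 mL Krebs bath at 37°C, under EFS at 15 V, 1.5 ms pulses, 10 s every 100 s, at a submaximal 15 Hz. Antagonist (10 or 100 nM) or vehicle was equilibrated for 60 min. Cumulative butaprost (0.1 nM–10 µM) or PGE2 (0.1 nM–3 µM) was given for at least five EFS responses per concentration. pKB was calculated from same-donor concentration ratios.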

EC50 [2]: 139 nM
EC50 [3]: 893 nM
IC50 [4]: 27.8 nM
Compound: CCCC1([C@H](O)C/C=C/[C@H]2[C@H](O)CC(=O)[C@@H]2CCCCCCC(=O)OC)CCC1 [BUTAPROST]
Activity [1]: 69.1%
